This is an account of results in ChEMBL document CHEMBL4219052, “Synthesis and biological evaluation of 6-substituted-5-fluorouridine ProTides” (Bioorg Med Chem, 2018).

The target of one data set is T1, Carboxypeptidase Y (Saccharomyces cerevisiae (strain ATCC 204508 / S288c) (Baker's yeast), UniProt P00729).
T1 sequence (P00729 whole entry): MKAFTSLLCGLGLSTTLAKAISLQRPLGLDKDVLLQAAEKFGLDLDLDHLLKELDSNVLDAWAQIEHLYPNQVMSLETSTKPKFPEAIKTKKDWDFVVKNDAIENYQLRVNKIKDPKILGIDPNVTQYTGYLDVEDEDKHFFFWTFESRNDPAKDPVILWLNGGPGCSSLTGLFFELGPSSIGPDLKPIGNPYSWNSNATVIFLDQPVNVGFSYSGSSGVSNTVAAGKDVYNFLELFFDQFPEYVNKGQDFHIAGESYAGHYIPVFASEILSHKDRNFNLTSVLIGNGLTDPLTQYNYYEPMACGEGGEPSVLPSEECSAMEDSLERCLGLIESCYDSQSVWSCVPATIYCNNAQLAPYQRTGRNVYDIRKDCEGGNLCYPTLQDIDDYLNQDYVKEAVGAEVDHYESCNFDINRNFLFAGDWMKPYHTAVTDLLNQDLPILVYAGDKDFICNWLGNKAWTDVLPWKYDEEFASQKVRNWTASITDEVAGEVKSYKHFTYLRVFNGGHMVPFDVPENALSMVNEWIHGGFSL
As to the kind of experiment: Prodrug activation assessed as yeast carboxypeptidase Y mediated (2S)-2-((((2R,3S,4R,5R)-5-(6-azido-5-fluoro-2,4-dioxo-3,4-dihydropyrimidin-1(2H)-yl)-3,4-dihydroxytetrahydrofuran-2-yl)methoxy)(hydroxy)phosphorylamino)propanoic acid formation at pH 7.6 measured within 60 mins by 31P NMR analysis. Conditions: pH 7.6, 1 h. An outline of the steps: (§1)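 ProTide (5.0 mg) dissolved in acetone-d6 (0.15 mL) plus Trizma buffer pH 7.6 (0.30 mL), treated with carboxypeptidase Y; conversion followed by ³¹P NMR over 14 h.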

A short description of data set [1]: Half life in acetone d6 at pH 7.6 Trizma buffer by 31P NMR analysis. The format is physicochemical. Conditions: Trizma buffer with acetone-d6, pH 7.6. In outline: as §1
A further data set has as its system Chikungunya virus. As to the kind of experiment: Antiviral activity against Chikungunya virus infected in African green monkey Vero cells assessed as reduction in virus-induced cytopathic effect pretreated for 1 hr followed by viral infection measured after 3 days by crystal violet staining based assay. It is filed as functional, organism-based. (Cytopathic effects are the visible damage that an infection or toxin causes in cultured cells.)

The nature of data set [2]: Cytotoxicity against African green monkey Vero cells measured after 3 days by CelltiterGlo luminescence assay. Conditions: chlorocebus sabaeus. It is filed as cell-based. An outline of the steps: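 Vero cells seeded and left overnight; growth medium then replaced by serial compound dilutions, added in triplicate; medium-only wells defined 0% cytotoxicity. On day 3 cells were lysed and ATP content measured by luciferase luminescence (CellTiter-Glo); CC50 obtained from a 4-PL curve fit.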
For orientation: Cellular ATP, detected with luciferase, serves as a proxy for viable cell number.

Data set [3] addresses T2, Orotidine 5'-phosphate decarboxylase (Saccharomyces cerevisiae S288c, UniProt P03962).
T2 sequence (P03962 whole entry): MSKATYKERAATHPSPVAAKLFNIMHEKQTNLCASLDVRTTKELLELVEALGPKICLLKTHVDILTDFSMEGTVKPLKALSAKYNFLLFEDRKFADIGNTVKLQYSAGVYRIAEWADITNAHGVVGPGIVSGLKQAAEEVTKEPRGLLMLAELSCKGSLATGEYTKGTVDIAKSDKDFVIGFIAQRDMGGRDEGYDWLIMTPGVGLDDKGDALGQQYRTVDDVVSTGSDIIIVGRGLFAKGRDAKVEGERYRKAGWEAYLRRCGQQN
As to the kind of experiment: Inhibition of yeast ODCase.

The target in data set [4] is Orotidine 5'-phosphate decarboxylase (Methanobacterium thermoautotrophicum, UniProt O26232). As to the kind of experiment: Inhibition of Methanobacterium thermoautotrophicum ODCase. Set-up: species or system Methanothermobacter thermautotrophicus.
Sequence of Orotidine 5'-phosphate decarboxylase (Methanobacterium thermoautotrophicum, UniProt O26232) (O26232 whole entry): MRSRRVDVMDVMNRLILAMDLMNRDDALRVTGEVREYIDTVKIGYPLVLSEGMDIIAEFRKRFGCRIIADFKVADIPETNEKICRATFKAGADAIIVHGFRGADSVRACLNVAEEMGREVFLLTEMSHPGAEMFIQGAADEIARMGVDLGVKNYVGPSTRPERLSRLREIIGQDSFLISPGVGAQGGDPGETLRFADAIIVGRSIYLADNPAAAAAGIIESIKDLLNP
In data set [5] the target is T3, Uridine 5'-monophosphate synthase (Homo sapiens, UniProt P11172).
T3 sequence (P11172 whole entry): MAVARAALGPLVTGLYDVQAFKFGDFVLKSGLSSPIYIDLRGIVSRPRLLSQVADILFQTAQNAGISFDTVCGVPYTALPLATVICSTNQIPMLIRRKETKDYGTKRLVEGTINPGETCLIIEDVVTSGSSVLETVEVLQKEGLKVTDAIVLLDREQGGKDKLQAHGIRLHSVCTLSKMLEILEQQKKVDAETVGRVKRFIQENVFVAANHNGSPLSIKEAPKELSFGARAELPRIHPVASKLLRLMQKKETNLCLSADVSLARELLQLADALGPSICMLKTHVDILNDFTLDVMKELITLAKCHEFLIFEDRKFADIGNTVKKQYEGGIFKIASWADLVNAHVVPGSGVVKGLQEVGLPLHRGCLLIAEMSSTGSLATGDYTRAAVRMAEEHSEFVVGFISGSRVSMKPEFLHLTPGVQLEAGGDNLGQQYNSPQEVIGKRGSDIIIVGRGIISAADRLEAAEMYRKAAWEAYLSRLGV
Nature of the data set: Inhibition of human ODCase.

Where only a bound is given, the exact number is not on record here.

Regarding `C[C@H](NP(=O)(O)OC[C@H]1O[C@@H](n2c(N=[N+]=[N-])c(F)c(=O)[nH]c2=O)[C@H](O)[C@@H]1O)C(=O)O`, at Carboxypeptidase Y, the Drug metabolism is given as 7.17 ppm. Further, the half-life – broadly, the time needed for the level to fall by half in the phase considered – in data set [1] is less than 5 min.
Consider `O=c1cnn([C@@H]2O[C@H](CO)[C@@H](O)[C@H]2O)c(=O)[nH]1` [6-AZAURIDINE], for which the 50% effective concentration (EC50) (as a rule, the concentration at which the effect is half-maximal) in the data set with Chikungunya virus was 0.468 µM. In data set [2], the CC50 (in general, the concentration giving 50% cytotoxicity) at 72 h was greater than 10 µM. Further, the Ki – broadly, the equilibrium dissociation constant of an inhibitor or competing ligand from its target – in data set [3] was 0.064 µM; in data set [4], 11 µM.
With `NC(=O)c1[nH]nc([C@@H]2O[C@H](CO)[C@@H](O)[C@H]2O)c1O` [PYRAZOFURIN], the Ki in data set [4] was found to be 6.2 µM; in data set [5] it was 0.017 µM.
